The list is not random: actives were taken first. Their share in the collection is about 1.5%.
SIRT5 block: blocks human SIRT5 desuccinylation of peptide | AID 652115 | Purified SirT5, succinyl-peptide AMC, trypsin-coupled fluorescence | inhibition, % at 15 µM | 330,000 tested, 1.1% active | Q9NXA8; in the data active means inhibition above about 15%
ERp5 inh: inhibitors of human ERp5; Q15084; ERp5 insulin aggregation, absorbance 650 nm, 90 min; inhibition, % at 9.99 µM; 350,000 tested, 0.05% active; AID 651711;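 active means mean replicate inhibition above about 25%, with every replicate also reaching it, limit read from the data, passing the limit was not always enough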
S100A4 inh HTS: S100A4-myosin IIA interaction inhibition; inhibition, % at 10.7 µM; S100A4/TAMRA-MyoIIA peptide fluorescence polarization; AID 652163; P26447; 360,000 tested, 0.14% active;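 active means mean inhibition of at least 70% across replicates, with every replicate also reaching that level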
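assay system = human S100A4 monomer with TAMRA-labelled myosin IIA peptide | also added = labelled myosin peptide probe, 5 nM | incubation = 5 min between mix addition and reading | control set = DMSO and TFP controls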
INS-1E GSIS act: primary screen for activators of insulin secretion dependent on glucose, INS-1E cells, GLuc reporter luminescence; INS-1E GLuc reporter insulin secretion, 2-3 h; activation, % at 16.6 µM; 370,000 tested, 0.61% active;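 active means lowest replicate activation of at least 40%, so every replicate reaches that level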;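 further: 0% = median of neutral control wells and 100% = median of IBMX positive control wells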
PDI inh: inhibitors of human protein disulfide isomerase | inhibition, % at 10 µM | AID 588391 | PDI insulin aggregation turbidity, A650, 90 min | P07237 | 350,000 tested, 0.052% active;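 active means mean inhibition across replicates of 30% or more, whatever share of single replicates reach that level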
Target sequence (P07237 whole entry, looked up): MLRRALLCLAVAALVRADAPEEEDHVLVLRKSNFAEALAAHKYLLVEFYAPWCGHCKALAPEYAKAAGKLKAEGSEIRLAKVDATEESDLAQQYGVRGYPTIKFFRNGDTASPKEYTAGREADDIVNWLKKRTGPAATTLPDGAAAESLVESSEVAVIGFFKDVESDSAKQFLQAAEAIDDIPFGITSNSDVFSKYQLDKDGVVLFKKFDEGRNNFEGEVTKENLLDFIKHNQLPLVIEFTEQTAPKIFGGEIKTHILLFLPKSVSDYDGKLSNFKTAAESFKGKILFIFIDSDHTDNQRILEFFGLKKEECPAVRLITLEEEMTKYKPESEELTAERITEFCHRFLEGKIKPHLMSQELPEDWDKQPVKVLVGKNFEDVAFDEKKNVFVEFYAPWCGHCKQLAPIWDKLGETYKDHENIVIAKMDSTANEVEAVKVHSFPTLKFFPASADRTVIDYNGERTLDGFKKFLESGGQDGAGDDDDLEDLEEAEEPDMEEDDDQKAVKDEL
* marks the source's active call; other numbers are inactive results; / = not tested or not shown.

SMILES	SIRT5 block	ERp5 inh	S100A4 inh HTS	INS-1E GSIS act	PDI inh
COc1ccc(-c2ccc([C@H]3[C@H](CO)N4C(=O)CN(Cc5ccc(F)cc5)C[C@@H]34)cc2)cc1	0.6	1.8	0.4	-4.7	/
CCOc1cccc(C=NNc2ccc(S(=O)(=O)Nc3ccccc3C(=O)O)cc2[N+](=O)[O-])c1O	7.5	-5.9	4.4	14.7	3.7
CCc1ccc(/C=C2/SC(=S)N(CCC(=O)NCCCN3CCOCC3)C2=O)cc1	-3.2	8.0	-8.0	4.6	3.6
CCCCn1c(-c2ccncc2)nc2c1c(=O)[nH]c(=O)n2CC(C)C	/	/	/	70.1*	2.0
CCCCc1ccc(NC(=S)NCCc2ccc(F)cc2)cc1	-0.2	-2.7	-6.4	46.3*	-4.8
C[C@@H]1CN([C@H](C)CO)C(=O)c2cc(NC(=O)CCCN(C)C)ccc2O[C@@H](C)CCCCO[C@H]1CN(C)Cc1ccc(C(F)(F)F)cc1	1.2	-2.8	0.2	9.0	/
O=C(C[C@H]1C[C@@H]2c3cc(NS(=O)(=O)c4ccc(F)cc4)ccc3O[C@@H]2[C@@H](CO)O1)NCc1ccccc1F	-0.1	-1.0	5.6	-10.7	/
COc1cc(C(C)=O)ccc1OCc1cn(CC(=O)c2ccc(O)cc2)nn1	20.9*	-3.5	-1.5	4.9	3.7
CC(=O)c1c(C)oc2ccc(NS(=O)(=O)c3ccc(O)c(C(=O)O)c3)cc12	/	/	/	/	-0.9
CN(C)C(=O)c1ccc(-c2ccc3c(c2)[C@H]2[C@H](CCN2C(=O)C2CCOCC2)[C@@H](CO)N3C)cc1	17.2*	/	-16.1	-0.8	/
CC(=NO)C1CCC2C3CCC4=CC(=NO)CCC4(C)C3C(=O)CC12C (stereo not drawn)	/	-3.9	-6.4	0.9	37.4*
CCOC(=O)c1oc2ccccc2c1NC(=O)COC	/	/	/	28.8	7.7
C[C@H](CO)N1C[C@H](C)[C@@H](CN(C)C(=O)Cc2cccnc2)Oc2cc(C#CC3(O)CCCC3)ccc2S1(=O)=O	-4.1	0.9	-4.4	-1.9	/
CCOc1ccc(-c2noc(CCC(=O)NC)n2)cc1OCC	/	/	/	56.0*	6.6
Cc1ccc(S(=O)(=O)Nc2ccc3c(c2)C(=O)N([C@H](C)CO)C[C@@H](C)[C@H](CN(C)S(=O)(=O)c2ccccc2)OCCCC[C@@H](C)O3)cc1	9.1	-1.3	-12.6	-8.7	/
O=C(Nc1ccc(F)cc1)N1CCCCN2[C@H](CO)[C@H](c3ccc(C#Cc4ccccn4)cc3)[C@H]2C1	-1.0	0.8	86.5*	-18.6	/
O=C(c1ccco1)N1CCN(C2CN(Cc3ccc([N+](=O)[O-])cc3)S(=O)(=O)C2)CC1 (stereo not drawn)	/	4.6	-5.0	22.5	9.5
CC(C)c1[nH]nc2c1C(c1ccccc1)NC2=O (stereo not drawn)	-0.5	3.8	0.5	43.6*	/
CCCN(C)C[C@@H]1Oc2cc(-c3ccccc3OC)ccc2S(=O)(=O)N([C@H](C)CO)C[C@@H]1C	31.9*	-4.7	1.9	0.9	/
CC=Cc1ccc2n(c1=O)C[C@@H]1[C@@H](CO)[C@H](C(=O)NCC3CC3)[C@H]2N1CC1CCOCC1 (mixture of isomers)	-4.1	-3.3	13.9	13.0	/
CCCC(=O)N1CC2(CN[C@@H](CO)c3c2c2ccc(OC)cc2n3C)C1	/	/	/	7.3	/
C/C=C/c1ccc([C@H]2[C@@H](CNC(C)C)N(C(=O)c3ccccn3)[C@H]2CO)cc1	/	/	/	-2.4	/
C[C@H](CO)N1C[C@H](C)[C@H](CN(C)S(=O)(=O)c2ccc(F)cc2)Oc2cc(C#Cc3ccncc3)ccc2S1(=O)=O	0.2	9.0	-4.0	14.7	/
CC(/C=C/C=C/c1ccccc1)=N/NC(=O)CNc1ccccc1C	/	/	/	135.6*	-3.6
CC(C)NC(=O)N[C@@H]1CC[C@H](CC(=O)O)O[C@H]1CO	3.5	-1.6	5.4	2.5	/

Source: PubChem BioAssay (Broad Institute)
